This is an account of results in ChEMBL document CHEMBL2021883, “Amino acid, dipeptide and pseudodipeptide conjugates of ring-substituted 8-aminoquinolines: synthesis and evaluation of anti-infective, β-haematin inhibition and cytotoxic activities” (Eur J Med Chem, 2012).

Broadly, the IC50 is the concentration needed to halve the response being measured. What is called IC90 is the point of the concentration-response curve where the effect stands at 90%. In general, MFC refers to the smallest concentration meeting the test's criterion for killing the fungus. Usually MIC stands for the smallest concentration in the dilution series that meets the test's criterion for growth inhibition.

In test [1] the test system is Plasmodium falciparum. Briefly: Antimalarial activity against chloroquine-sensitive Plasmodium falciparum D6 assessed as plasmodial LDH activity. Type of test: functional, organism-based.
Test [2] relates to Plasmodium falciparum. Nature of the test: Antimalarial activity against chloroquine-resistant Plasmodium falciparum W2 assessed as plasmodial LDH activity. It is filed as functional, organism-based.
The subject of a further test is Vero. Briefly: Cytotoxicity against african green monkey Vero cells upto 23.8 […] by neutral dye assay. It is filed as cell-based, Chlorocebus sabaeus. The method, boiled down: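 Vero monkey kidney cells were exposed to compound up to a highest concentration of 23.8, with viability read by neutral red uptake.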
Test [3] in a line: Inhibition of beta-hematin formation. It is filed as functional.
The subject of the next test is Leishmania donovani. Briefly: Antileishmanial activity against Leishmania donovani promastigote by Alamar Blue assay. Type of test: functional, organism-based. In general terms: Resazurin is reduced to fluorescent resorufin, in cell work by metabolically active cells.
Test [4] has as its system Staphylococcus aureus. Briefly: Antimicrobial activity against Staphylococcus aureus ATCC 29213 by CLSI method. Type of test: functional, organism-based.
Test [5] relates to Staphylococcus aureus. Briefly: Antimicrobial activity against methicillin-resistant Staphylococcus aureus ATCC 43300 by CLSI method. It is filed as functional, organism-based.
The test system of test [6] is Mycobacterium intracellulare. Briefly: Antimicrobial activity against Mycobacterium intracellulare ATCC 23068 by Franzblau method. It is filed as functional, organism-based.
For another test, the system named is Escherichia coli. Nature of the test: Antimicrobial activity against Escherichia coli ATCC 35218 by CLSI method. Type of test: functional, organism-based.
In a further test the test system is Pseudomonas aeruginosa. Nature of the test: Antimicrobial activity against Pseudomonas aeruginosa ATCC 27853 by CLSI method. Type of test: functional, organism-based. An outline of the steps:
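Antibacterial testing used CLSI/NCCLS broth dilution for aerobically growing bacteria, with 20 as the highest test concentration.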

For a further test, the system named is Aspergillus fumigatus. Nature of the test: Antifungal activity against Aspergillus fumigatus. Type of test: functional, organism-based. An outline of the steps: (§1)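 Yeasts and A. fumigatus were tested by broth microdilution following the NCCLS antifungal standards. The highest test concentration was 20.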
The test system of another test is Cryptococcus neoformans. Nature of the test: Antifungal activity against Cryptococcus neoformans. Type of test: functional, organism-based. The method, boiled down: as §1
Test [7] has as its system Candida albicans. Briefly: Antifungal activity against Candida albicans at 20 ug/ml. It is filed as functional, organism-based. An outline of the steps: (§2)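 Broth dilution antifungal testing followed the NCCLS reference method for yeasts, with 20 as the highest test concentration. MIC was the lowest concentration with no detectable growth. MFC was the lowest concentration killing the organism.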

Test [8] relates to Candida albicans. Nature of the test: Fungicidal activity against Candida albicans at 20 ug/ml. It is filed as functional, organism-based. An outline of the steps:
as §2

The structures appear in SMILES notation. In brackets after ≈: the same amount, converted by molar mass. Activity calls are given as the source filed them.

For the molecule `COc1cc(NC(C)CCCNC(=O)[C@@H](CCCCN)NC(=O)[C@H](N)CCCCN)c2ncccc2c1` (stereo partly drawn), the IC50 entry is “Not Active” with Plasmodium falciparum [1]; “Not Active” in the test with Plasmodium falciparum [2]; “Non-toxic” in the test with Vero; 0.31 mM in test [3]; 3.5 µg/mL (≈ 6.79 µM) in the test on Leishmania donovani (Leishmania donovani, read-out: IC50); 3.5 µg/mL (≈ 6.79 µM) with Cryptococcus neoformans. This molecule returned an IC90 in the test on Leishmania donovani (Leishmania donovani) of 7 µg/mL (≈ 13.6 µM). Further, the result (with Staphylococcus aureus [4]; in the test on Staphylococcus aureus [5]; in test [6]; in the test with Escherichia coli; in the test on Pseudomonas aeruginosa; with Aspergillus fumigatus) was inactive. The result with Candida albicans [7] and with Candida albicans [8] was inactive. Besides, the MFC with Cryptococcus neoformans was determined as 5 µg/mL (≈ 9.7 µM). Further, it took 5 µg/mL (≈ 9.7 µM) to inhibit growth in the test with Cryptococcus neoformans (MIC).

As to `COc1cc(NC(C)CCCNC(=O)C[C@@H](NC(=O)[C@H](N)CCCN)C(=O)O)c2ncccc2c1` (stereo partly drawn), the IC50 entry in the test on Plasmodium falciparum [1] is “Not Active”; with Plasmodium falciparum [2], “Not Active”; in the test with Vero, “Non-toxic”; in test [3] it was greater than 1 mM; in the test with Leishmania donovani, “Not Active”; with Cryptococcus neoformans it was 7 µg/mL (≈ 14.3 µM). Besides, in the test with Leishmania donovani, the IC90 entry was “inactive”. Moreover, the result (with Staphylococcus aureus [4]; in the test with Staphylococcus aureus [5]; in test [6]; in the test on Escherichia coli; in the test on Pseudomonas aeruginosa; in the test with Aspergillus fumigatus) was inactive. Besides, the outcome in the test with Candida albicans [7] and with Candida albicans [8] was inactive. In addition, the MFC in the test on Cryptococcus neoformans is 10 µg/mL (≈ 20.5 µM). Besides, the MIC in the test on Cryptococcus neoformans is 10 µg/mL (≈ 20.5 µM).

Turning to `COc1cc(NC(C)CCCNC(=O)CC[C@H](NC(=O)[C@@H](N)CCCCN)C(=O)O)c2nc(C(C)(C)C)ccc2c1` (stereo partly drawn), the 50% inhibitory concentration (IC50) result in the test on Plasmodium falciparum [1] is “Not Active”; in the test with Plasmodium falciparum [2], “Not Active”; in the test on Vero, “Non-toxic”; in test [3], greater than 1 mM; in the test on Leishmania donovani, “Not Active”; with Cryptococcus neoformans it was 15 µg/mL (≈ 26.2 µM). Besides, the IC90 result with Leishmania donovani is “inactive”. The outcome (in the test with Staphylococcus aureus [4]; in the test with Staphylococcus aureus [5]; in test [6]; in the test on Escherichia coli; with Pseudomonas aeruginosa; in the test with Aspergillus fumigatus) was inactive. Also, the outcome with Candida albicans [7] and in the test on Candida albicans [8] was inactive. This molecule also showed an MFC in the test with Cryptococcus neoformans of 20 µg/mL (≈ 34.9 µM). The same molecule showed an MIC against Cryptococcus neoformans of 20 µg/mL (≈ 34.9 µM).

As for `COc1cc(NC(C)CCCNC(=O)CC[C@H](NC(=O)[C@@H](N)CCCN)C(=O)O)c2nc(C(C)(C)C)ccc2c1` (stereo partly drawn), the concentration for half-maximal inhibition (IC50) entry with Plasmodium falciparum [1] is “Not Active”; with Plasmodium falciparum [2], “Not Active”; in the test on Vero it was “Non-toxic”; in [3], greater than 1 mM; in the test with Leishmania donovani, “Not Active”; in the test on Cryptococcus neoformans, 15 µg/mL (≈ 26.8 µM). For the same molecule, the IC90 result in the test on Leishmania donovani was “inactive”. In addition, the result (with Staphylococcus aureus [4]; in the test on Staphylococcus aureus [5]; in test [6]; in the test on Escherichia coli; in the test with Pseudomonas aeruginosa; in the test on Aspergillus fumigatus) was inactive. In addition, the outcome in the test on Candida albicans [7] and in the test on Candida albicans [8] was inactive. Besides, the MFC in the test on Cryptococcus neoformans was 20 µg/mL (≈ 35.8 µM). The MIC in the test with Cryptococcus neoformans amounted to 20 µg/mL (≈ 35.8 µM).
